{"source": "ChEMBL document CHEMBL4382255", "about": "“Design, synthesis and activity of Mnk1 and Mnk2 selective inhibitors containing thieno[2,3-d]pyrimidine scaffold” (Eur J Med Chem, 2019)", "key": {"[1]": {"organism": "Mus musculus", "assay": "Inhibition of MNK in mouse 3T3L1 cells assessed as reduction of eIF4E phosphorylation at 3 uM after 2 hrs by Western blot analysis", "type": "cell-based", "outline": "(§1)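 Mouse 3T3-L1 pre-adipocytes (DMEM high glucose, 10% heat-inactivated FBS, 37 °C, 5% CO₂) treated 2 h with compounds at 3 μM or lower concentrations down to 0.1 μM final; DMSO vehicle 0.03-0.05% final. RIPA lysates cleared, equal protein resolved by SDS-PAGE, immunoblotted for P-eIF4E and total eIF4E, fluorescent secondary detection.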"}, "[2]": {"target": "Mitogen-activated protein kinase 1 and 3 (ERK2 and ERK1) (Mus musculus) (UniProt P63085+Q63844)", "sequence (P63085 whole entry, looked up)": "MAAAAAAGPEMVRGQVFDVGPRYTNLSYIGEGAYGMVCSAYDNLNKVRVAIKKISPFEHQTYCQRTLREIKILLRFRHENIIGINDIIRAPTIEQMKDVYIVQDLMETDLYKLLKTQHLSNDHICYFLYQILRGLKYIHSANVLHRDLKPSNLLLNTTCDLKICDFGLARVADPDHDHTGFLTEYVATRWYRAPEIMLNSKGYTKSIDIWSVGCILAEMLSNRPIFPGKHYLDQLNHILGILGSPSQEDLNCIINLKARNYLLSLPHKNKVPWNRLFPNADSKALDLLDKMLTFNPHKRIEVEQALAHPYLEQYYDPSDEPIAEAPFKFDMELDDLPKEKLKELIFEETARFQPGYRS", "sequence (Q63844 whole entry, looked up)": "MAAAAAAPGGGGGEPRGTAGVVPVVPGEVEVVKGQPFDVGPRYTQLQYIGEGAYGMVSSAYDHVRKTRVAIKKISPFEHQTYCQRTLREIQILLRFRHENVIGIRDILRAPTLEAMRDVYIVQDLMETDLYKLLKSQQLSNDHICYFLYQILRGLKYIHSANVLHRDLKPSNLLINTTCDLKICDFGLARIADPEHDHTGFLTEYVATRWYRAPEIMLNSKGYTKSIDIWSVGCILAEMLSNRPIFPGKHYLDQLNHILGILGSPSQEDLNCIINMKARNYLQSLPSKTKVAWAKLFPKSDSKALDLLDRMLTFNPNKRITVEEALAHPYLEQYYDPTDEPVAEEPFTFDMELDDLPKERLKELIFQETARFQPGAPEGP", "assay": "Stimulation of ERK1/2 phosphorylation at Thr202/Tyr204 residues in mouse 3T3L1 cells at 0.1 to 5 uM after 2 hrs by Western blot analysis", "type": "cell-based", "outline": "(§2)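 3T3-L1 cells treated 2 h with inhibitor at indicated concentrations (DMSO <0.05% v/v). RIPA lysates, equal protein by Bradford, SDS-PAGE and western blot with phospho-specific antibodies (ERK, RSK, PKB Ser473, 4E-BP1, rpS6); fluorescent secondary imaging. Quantified from three independent experiments, SEM error bars.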"}, "[3]": {"target": "MAP kinase-interacting serine/threonine-protein kinase 2 (Homo sapiens) (UniProt Q9HBH9)", "sequence (Q9HBH9 whole entry, looked up, the tested form may be a part)": "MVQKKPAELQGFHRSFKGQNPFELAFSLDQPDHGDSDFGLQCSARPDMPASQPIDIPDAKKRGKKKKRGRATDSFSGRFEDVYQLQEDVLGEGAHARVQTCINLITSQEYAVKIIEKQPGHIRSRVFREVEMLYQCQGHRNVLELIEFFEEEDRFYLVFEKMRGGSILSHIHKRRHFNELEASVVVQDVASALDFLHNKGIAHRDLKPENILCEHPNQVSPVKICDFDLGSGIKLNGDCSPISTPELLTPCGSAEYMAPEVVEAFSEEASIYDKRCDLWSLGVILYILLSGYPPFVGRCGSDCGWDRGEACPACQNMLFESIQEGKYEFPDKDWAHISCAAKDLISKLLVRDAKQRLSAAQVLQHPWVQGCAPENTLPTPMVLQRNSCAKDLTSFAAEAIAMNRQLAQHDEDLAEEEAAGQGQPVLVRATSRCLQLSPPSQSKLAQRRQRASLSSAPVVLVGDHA", "assay": "Inhibition of GST-fused MNK2a (unknown origin) expressed in HEK293 cells using eIF4E as substrate after 30 mins by Western blot analysis", "type": "cell-based", "outline": "(§3)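 GST-MNK1a or GST-MNK2a expressed in transfected HEK293 cells, purified by glutathione pull-down. Incubated in 25 mM Tris-HCl pH 7.5, 50 mM KCl, 2 mM MgCl₂ with 20 µM ATP and 65 ng E. coli-expressed eIF4E, 30 °C, 30 min, ± inhibitor. Stopped with sample buffer; immunoblotted for P-eIF4E Ser209, eIF4E and GST. Conditions pre-set within linear range.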"}, "[4]": {"organism": "Mus musculus", "assay": "Inhibition of mTORC1 in mouse 3T3L1 cells assessed as reduction in rpS6 phosphorylation at Ser240/244 residues at 0.1 to 5 uM after 2 hrs by Western blot analysis", "type": "cell-based", "outline": "as §2"}, "[5]": {"target": "MAP kinase-interacting serine/threonine-protein kinase 2 (Mus musculus) (UniProt Q8CDB0)", "sequence (Q8CDB0 whole entry)": "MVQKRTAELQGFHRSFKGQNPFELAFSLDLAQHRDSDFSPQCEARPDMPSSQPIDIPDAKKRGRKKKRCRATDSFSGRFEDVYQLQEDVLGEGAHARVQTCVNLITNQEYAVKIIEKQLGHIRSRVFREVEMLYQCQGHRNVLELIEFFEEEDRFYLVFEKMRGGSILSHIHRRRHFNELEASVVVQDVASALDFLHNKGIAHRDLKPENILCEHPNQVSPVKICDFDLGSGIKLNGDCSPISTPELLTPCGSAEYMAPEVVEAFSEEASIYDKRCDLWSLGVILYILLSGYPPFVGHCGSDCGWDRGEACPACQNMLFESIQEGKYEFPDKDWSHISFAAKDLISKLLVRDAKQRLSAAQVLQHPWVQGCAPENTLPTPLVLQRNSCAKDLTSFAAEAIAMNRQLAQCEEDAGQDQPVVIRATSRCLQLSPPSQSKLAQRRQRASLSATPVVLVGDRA", "assay": "Inhibition of MNK2 in MNK1-knockout C57BL/6J mouse embryonic fibroblasts assessed as decrease in eIF4E phosphorylation at 0.003 to 0.03 uM after 2 hrs by Western blot analysis", "outline": "(§4)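 MEFs from E13.5 C57BL/6J embryos, wild-type, MNK1-KO or MNK2-KO (DMEM, 10% FBS), treated 2 h with inhibitor at indicated concentrations, including a lower-concentration series in MNK1-KO cells; CGP57380 at 50 μM as reference. Lysates analysed by SDS-PAGE/western blot for P-eIF4E; quantified from three independent experiments, SEM.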"}, "[6]": {"target": "T1, MAP kinase-interacting serine/threonine-protein kinase 1/2 (Homo sapiens) (UniProt Q9HBH9+Q9BUB5)", "assay": "Inhibition of MNK in human MDA-MB-231 cells assessed as decrease in eIF4E phosphorylation at 1 uM after 2 hrs by Western blot analysis", "type": "cell-based", "outline": "(§5)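 MDA-MB-231 cells treated with inhibitor at indicated concentrations for 2 h, or at 3 μM for times up to 72 h (DMSO vehicle <0.05%). Cells lysed in RIPA buffer; supernatants analysed by SDS-PAGE and western blot for P-eIF4E and total eIF4E. CGP57380 at 30 μM as reference.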"}, "[7]": {"organism": "Mus musculus", "assay": "Inhibition of mTORC2 in mouse 3T3L1 cells assessed as reduction in PKB phosphorylation at Ser473 residue at 0.1 to 5 uM after 2 hrs by Western blot analysis", "type": "cell-based", "outline": "as §2"}, "[8]": {"target": "MAP kinase-interacting serine/threonine-protein kinase 1 (Mus musculus) (UniProt O08605)", "sequence (O08605 whole entry)": "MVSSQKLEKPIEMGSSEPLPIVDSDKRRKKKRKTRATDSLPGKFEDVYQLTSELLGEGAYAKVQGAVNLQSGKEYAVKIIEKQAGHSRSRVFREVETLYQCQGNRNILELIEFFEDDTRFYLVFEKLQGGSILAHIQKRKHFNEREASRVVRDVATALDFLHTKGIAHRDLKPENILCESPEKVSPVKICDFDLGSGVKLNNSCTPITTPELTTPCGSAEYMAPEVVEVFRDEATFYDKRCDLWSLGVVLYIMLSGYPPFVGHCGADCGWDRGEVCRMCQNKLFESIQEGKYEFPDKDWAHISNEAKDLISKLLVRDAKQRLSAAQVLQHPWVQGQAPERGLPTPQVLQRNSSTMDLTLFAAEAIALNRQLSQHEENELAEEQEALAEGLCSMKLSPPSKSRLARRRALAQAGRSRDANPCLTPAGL", "assay": "Inhibition of MNK1 in C57BL/6J mouse embryonic fibroblasts assessed as decrease in eIF4E phosphorylation at 0.1 to 0.3 uM after 2 hrs by Western blot analysis relative to control", "outline": "as §4"}, "[9]": {"system": "MDA-MB-231", "assay": "Antimigratory activity against human MDA-MB-231 cells after 24 hrs by DAPI staining-based Transwell assay", "type": "functional, cell-based", "outline": "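MDA-MB-231 cells pre-treated with inhibitor 60 min, then 3 x 10⁵ cells seeded into 8 μm-pore Transwell inserts pre-coated with 10 μg/ml collagen (collagen as attractant). After 24 h, migrated cells in bottom well stained with DAPI, imaged at ×10 and counted. Triplicate assays, mean ± SEM.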"}, "[10]": {"assay": "Inhibition in C57BL/6J mouse embryonic fibroblasts assessed as decrease in eIF4E phosphorylation at 0.1 to 0.3 uM after 2 hrs by Western blot analysis relative to control"}, "[11]": {"organism": "Mus musculus", "assay": "Stimulation of ERK signalling in mouse 3T3L1 cells assessed as increase in RSK phosphorylation at […] residue at 0.1 to 5 uM after 2 hrs by Western blot analysis", "type": "cell-based", "outline": "as §2"}, "[12]": {"target": "T1, MAP kinase-interacting serine/threonine-protein kinase 1/2 (Homo sapiens)", "assay": "Inhibition of MNK in human MDA-MB-231 cells assessed as decrease in eIF4E phosphorylation at 3 uM up to 72 hrs by Western blot analysis", "type": "cell-based", "outline": "as §5"}, "[13]": {"target": "MAP kinase-interacting serine/threonine-protein kinase 2 (Mus musculus) (UniProt Q8CDB0)", "assay": "Inhibition of MNK2 in MNK1-knockout C57BL/6J mouse embryonic fibroblasts assessed as decrease in eIF4E phosphorylation at 0.5 uM after 2 hrs by Western blot analysis", "outline": "as §4"}, "[14]": {"system": "3T3-L1", "assay": "Effect on total eIF4E protein level in mouse 3T3L1 cells at 3 uM after 2 hrs by Western blot analysis", "type": "ADME, cell-based", "settings": "3t3-l1, 2 h", "outline": "as §1"}, "[15]": {"target": "MAP kinase-interacting serine/threonine-protein kinase 1 (Mus musculus) (UniProt O08605)", "assay": "Inhibition of MNK1 in C57BL/6J mouse embryonic fibroblasts assessed as decrease in eIF4E phosphorylation at 5 uM after 2 hrs by Western blot analysis", "outline": "as §4"}, "[16]": {"target": "MAP kinase-interacting serine/threonine-protein kinase 2 (Mus musculus) (UniProt Q8CDB0)", "assay": "Inhibition of MNK2 in C57BL/6J mouse embryonic fibroblasts assessed as decrease in eIF4E phosphorylation at 5 uM after 2 hrs by Western blot analysis", "outline": "as §4"}, "[17]": {"target": "MAP kinase-interacting serine/threonine-protein kinase 1 (Homo sapiens) (UniProt Q9BUB5)", "sequence (Q9BUB5 whole entry, looked up, the tested form may be a part)": "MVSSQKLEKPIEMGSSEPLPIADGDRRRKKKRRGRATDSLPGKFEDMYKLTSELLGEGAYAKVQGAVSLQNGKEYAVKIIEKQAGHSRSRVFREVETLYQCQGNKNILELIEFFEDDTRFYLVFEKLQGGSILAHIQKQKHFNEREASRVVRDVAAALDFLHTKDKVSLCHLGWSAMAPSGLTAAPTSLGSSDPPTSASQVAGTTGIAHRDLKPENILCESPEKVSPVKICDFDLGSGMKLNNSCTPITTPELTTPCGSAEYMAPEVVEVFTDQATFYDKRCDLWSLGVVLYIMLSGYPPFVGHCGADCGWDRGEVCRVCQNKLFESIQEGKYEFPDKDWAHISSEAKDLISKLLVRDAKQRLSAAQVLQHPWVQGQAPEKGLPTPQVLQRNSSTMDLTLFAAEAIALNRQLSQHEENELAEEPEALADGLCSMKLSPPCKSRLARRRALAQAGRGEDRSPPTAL", "assay": "Inhibition of GST-fused MNK1a (unknown origin) expressed in HEK293 cells using eIF4E as substrate after 30 mins by Western blot analysis", "type": "cell-based", "outline": "as §3"}, "[18]": {"system": "MDA-MB-231", "assay": "Cell cycle arrest in human MDA-MB-231 cells at 0.3 to 6 uM after 2 hrs by propidium iodide staining-based flow cytometric analysis", "type": "ADME", "settings": "mda-mb-231, 2 h", "outline": "(§6)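 MDA-MB-231 cells seeded at 5 x 10^5 cells/well, allowed 24 h to attach, then treated with inhibitor or vehicle. Harvested at ~70% confluence, fixed in methanol ≥2 h, stained with 1 µg/ml propidium iodide; ~20,000 cells analysed by flow cytometry for cell-cycle phase proportions including sub-G0. Mean ± SEM, n=5.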"}, "[19]": {"organism": "Mus musculus", "assay": "Inhibition of mTORC1 in mouse 3T3L1 cells assessed as reduction in 4EBP1 at Ser65 residue phosphorylation at 0.1 to 5 uM after 2 hrs by Western blot analysis", "type": "cell-based", "outline": "as §2"}, "[20]": {"organism": "Mus musculus", "assay": "Inhibition of MNK in mouse 3T3L1 cells assessed as reduction of eIF4E phosphorylation at 0.1 uM after 2 hrs by Western blot analysis", "type": "cell-based", "outline": "as §1"}, "[21]": {"target": "MAP kinase-interacting serine/threonine-protein kinase 1 (Mus musculus) (UniProt O08605)", "assay": "Inhibition of MNK1 in MNK2-knockout C57BL/6J mouse embryonic fibroblasts assessed as decrease in eIF4E phosphorylation at 0.3 to 5 uM after 2 hrs by Western blot analysis", "outline": "as §4"}, "[22]": {"system": "MDA-MB-231", "assay": "Cell cycle arrest in human MDA-MB-231 cells assessed as accumulation of cells at sub-G0 phase at 0.3 to 6 uM after 2 hrs by propidium iodide staining-based flow cytometric analysis", "type": "ADME", "settings": "mda-mb-231, 2 h", "outline": "as §6"}}, "note": "Activity calls are given as the source filed them. Unless noted, the rule behind the calls is not given here."}
{"smiles": "Cc1c(C(=O)NCCCN2CCCC2)sc2ncnc(Nc3ccc(F)cc3OC(C)C)c12", "values": [{"measurement": "MNK inhibition (active/not active)", "setting": "[1]", "result": "Active"}, {"measurement": "Activity", "setting": "[2]", "result": "Active"}, {"measurement": "inhibition", "setting": "[3]", "result": "Active"}, {"measurement": "inhibition", "setting": "[4]", "result": "inactive"}, {"measurement": "inhibition", "setting": "[5]", "result": "Active"}, {"measurement": "inhibition", "setting": "[6]", "result": 100, "unit": "%"}, {"measurement": "inhibition", "setting": "[7]", "result": "inactive"}, {"measurement": "inhibition", "setting": "[8]", "result": 50, "unit": "%"}, {"measurement": "inhibition", "setting": "[9]", "result": "Active"}, {"measurement": "inhibition", "setting": "[10]", "result": 50, "unit": "%"}, {"measurement": "Activity", "setting": "[11]", "result": "Active"}, {"measurement": "inhibition", "setting": "[12]", "result": "Active"}, {"measurement": "inhibition", "setting": "[13]", "result": "Active"}, {"measurement": "Activity", "setting": "[14]", "result": "Non-Toxic"}, {"measurement": "inhibition", "setting": "[15]", "result": 100, "unit": "%"}, {"measurement": "inhibition", "setting": "[16]", "result": 100, "unit": "%"}, {"measurement": "inhibition", "setting": "[17]", "result": "Active"}, {"measurement": "Activity", "setting": "[18]", "result": "Non-Toxic"}, {"measurement": "inhibition", "setting": "[19]", "result": "inactive"}, {"measurement": "inhibition of eIF4E phosphorylation (active/not active)", "setting": "[20]", "result": "Active"}, {"measurement": "inhibition", "setting": "[21]", "result": "Active"}, {"measurement": "Activity", "setting": "[22]", "result": "Non-Toxic"}]}
